From PubChem
This is a sample that favours compounds with a hit; in the whole collection about 5.1% have one here.
STAT3 act-1 – activators of IL-6 induced STAT3 signaling; AID 871; 0.91% of 190,000 active; U3A cells, IL-6 STAT3-luciferase reporter, luminescence; 100% = signal with IL-6 EC80 alone; activation (% of control), % at 5.6 µM;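 active = activation above the screen-wide mean of compound activation plus 3 SD, cut at about 130% in these data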
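Material: STAT1-lacking human U3A cells, STAT3 luciferase reporter | Benchmarks: IL-6-only wells as 100% reference | Probe or stimulus: IL-6 (33 ng/mL) | Timing: Compound 1 h, then IL-6 6 h at 37 °C | Detection: Luminescence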
APP 5'UTR act – APP 5'UTR luciferase reporter activation | SH-SY5Y APP 5'UTR luciferase reporter, luminescence; zero percent = DMSO vehicle wells | activation, % at 2 µM | 1% of 190,000 active | AID 1276;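 active = activation above a set limit, based on mean plus 3 SD of controls, cut at about 140% in these data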
STAT1 blocker – inhibitors of IFN-gamma induced STAT1 signaling; inhibition, % at 5.5 µM; NIH 3T3 STAT1-luciferase reporter, luminescence; AID 920; 0.35% of 200,000 active;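 active = inhibition above a set limit, the mean inhibition across all tested compounds plus 3 SD, cut at about 34% in these data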
STAT3 blocker – STAT3 signaling inhibition | U3A cells, IL-6 STAT3-luciferase reporter, luminescence; host cell line lacks STAT1 | inhibition, % at 5.5 µM | 0.89% of 190,000 active | AID 862;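 active = inhibition above the mean inhibition across all screened compounds plus 3 SD, cut at about 44% in these data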
NF-kB neuron act – NF-kB expression increase, human neuronal cells. 1.6% of 190,000 active. NF-kB reporter expression; active compounds read high. fold change at 12.5 µM. AID 1239; in the data active = fold change above about 3.3
STAT1 act-1 – increases IFN-gamma driven STAT1 reporter signal; NIH 3T3 STAT1-luciferase reporter, luminescence; 100% = IFN-gamma alone, no compound; activation (% of control), % at 5.5 µM; 2.6% of 200,000 active; AID 932;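 active = activation above the screen-wide mean activation plus 3 SD, cut at about 130% in these data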
STAT3 act-2 – confirmation of STAT3 signaling activators; shares compounds with STAT3 act-1; U3A STAT3-luciferase reporter, IL-6 potentiation, luminescence; U3A cells lack STAT1; 100 means same as IL-6 alone; potentiation (% of control), % at 5.7 µM; 64% of 1,200 active; AID 1267;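 active = percent activation of the STAT3 luciferase reporter above a set limit taken from the earlier primary screen, cut at about 130% in these data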
NFkB act 2 – NF-kappaB activation in STAT3 activator counter-screen. human cells, NF-kappaB reporter activation. activation (% of control), % at 5.7 µM. 11% of 1,200 active. AID 1309. shares compounds with STAT3 act-1; in the data active = activation above about 120%;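 note: reporter induced by TNF-alpha stimulation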
STAT1 act-2 – activates STAT1, counter-screen to STAT3 activators. 13% of 1,200 active. shares compounds with STAT3 act-1. activation (% of control), % at 5.7 µM. AID 1318. NIH 3T3 STAT1-luciferase reporter, IFN-gamma, luminescence;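 active = activation above the solvent-only control well mean plus 3 SD, set per screening run, cut at about 120% in these data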
Numbers stand for hits; i = inactive; nt = not tested or not shown.

SMILES | STAT3 act-1 | APP 5'UTR act | STAT1 blocker | STAT3 blocker | NF-kB neuron act | STAT1 act-1 | STAT3 act-2 | NFkB act 2 | STAT1 act-2
O=C(CSc1ncc(-c2ccccc2)n1C1CCCC1)N1CCc2ccccc21 | 141 | i | i | i | i | i | i | i | i
O=C(Nc1nc2ccccc2[nH]1)C1CCCO1 (stereo unspecified) | i | i | i | i | i | i | nt | nt | nt
CCC(CC)c1nnc(NC(=O)c2cc(C(=O)OC)cc([N+](=O)[O-])c2)s1 | i | i | i | i | i | i | nt | nt | nt
CCCCn1c2ccccc2c2nnc(SCC(=O)NC3=NN=C(c4ccccc4)CS3)nc21 | 136 | i | i | i | i | i | i | i | i
Cc1cc(C(=O)Nc2sc3c(c2C#N)CCCC3)no1 | i | i | i | i | i | i | nt | nt | nt
Oc1ccc2ccccc2c1/C=N/c1nc2c(s1)CCCC2 | 154 | i | i | i | i | i | 136 | i | i
O=C(Nc1ccc2nsnc2c1)c1cccs1 | i | i | i | i | i | i | nt | nt | nt
COc1ccc(Cn2c(-c3ccc(Br)cc3)c[n+]3ccccc23)cc1 | i | i | i | i | i | i | nt | nt | nt
CCOC(=O)c1cnn(-c2ncnc3sc(C)c(C)c23)c1N | 149.2 | i | i | i | i | i | 143.1 | i | i
COc1ccc(-c2cc(C(=O)N/N=C/c3ccc4c(c3)OCO4)c3ccccc3n2)c(OC)c1 | i | i | i | i | i | i | nt | nt | nt
CC(C)N1CSC(=S)N(Cc2ccccc2)C1 | i | i | i | i | i | i | nt | nt | nt
Cc1ccc(C(=O)NCC(=O)OCC(=O)c2cc(C)n(Cc3ccco3)c2C)cc1 | i | i | i | i | i | i | nt | nt | nt
Cn1c(SCC(=O)Nc2ccccc2)nc2c([nH]c3ccccc32)c1=O | i | i | i | i | i | i | nt | nt | nt
O=C1CN(C(=O)c2ccc(Br)o2)C(c2ccccc2)c2cc(Br)ccc2N1 (stereo unspecified) | 142 | i | i | i | i | i | 139 | i | i
Cc1c(Nc2cc(N3CCOCC3)c3nonc3c2[N+](=O)[O-])c(=O)n(-c2ccccc2)n1C | i | i | i | i | i | i | nt | nt | nt
O=C(N/N=C/c1ccc(-c2cccc([N+](=O)[O-])c2)o1)c1cccs1 | 137 | i | i | i | i | i | i | i | i
O=C/C(=C\Nc1ccc(Cl)cn1)c1nc2ccccc2o1 | 136.7 | nt | i | i | i | i | i | i | i
C/C(CC(=O)Nc1ccc(Cl)cc1)=N\NC(=O)C(=O)N1CCCCC1 | i | i | i | i | i | i | nt | nt | nt
N/C(=N\OC(=O)c1cc(Br)ccc1Cl)c1cccnc1 | 138 | i | i | i | i | i | i | i | i
CCOc1ccc(OCC(=O)Nc2ccc(OC)cc2[N+](=O)[O-])cc1 | i | i | i | i | i | i | nt | nt | nt
COc1ccc(C(=O)NNC(=O)CN2CCN(c3nc(-c4ccccc4)cs3)CC2)cc1 | i | i | i | i | i | i | nt | nt | nt
CCOC(=O)c1cnn(-c2ncnc3c2cnn3Cc2ccccc2)c1N | i | i | i | i | nt | i | nt | nt | nt
Nc1c(Br)cc2oc(-c3ccccc3)nc2c1Br | 145.9 | i | i | i | 3.35 | i | 181.0 | 123.2 | 152.3
Cc1ccc(S(=O)(=O)NCC(=O)N/N=C/c2ccccc2O)cc1 | i | i | i | i | i | i | nt | nt | nt
O=C(CN1CCN(Cc2ccccc2)CC1)c1c[nH]c2ccccc12 | 138 | i | i | i | i | i | i | i | i
SMILES | STAT3 act-1 | APP 5'UTR act | STAT1 blocker | STAT3 blocker | NF-kB neuron act | STAT1 act-1 | STAT3 act-2 | NFkB act 2 | STAT1 act-2
Cc1ccc(C2NC(=O)c3c(sc(C)c3C)N2)c(O)c1 (stereo unspecified) | 157.9 | i | i | i | i | i | 159.1 | i | i
COc1ccc([N+](=O)[O-])cc1NC(=O)C1CCCO1 (stereo unspecified) | i | i | i | i | i | i | nt | nt | nt
O=C(NC(=S)Nc1nc(-c2ccccc2)cs1)c1ccco1 | 139 | i | i | i | i | i | 140 | i | i
Cc1ccc2ncccc2c1NC(=S)NC(=O)c1ccccc1 | 137 | i | i | i | i | i | 146 | i | i
CSCCC(NC(C)=O)C(=O)Oc1ccc2c3c(c(=O)oc2c1)CCCC3 (stereo unspecified) | i | i | i | i | i | i | nt | nt | nt
O=C1CN(C(=O)c2ccc(Br)o2)C(c2ccccc2)c2cc(Cl)ccc2N1 (stereo unspecified) | i | i | i | i | i | i | nt | nt | nt
C/C(=N/OCO/N=C(\C)c1ccccc1)c1ccccc1 | i | i | i | i | i | i | nt | nt | nt
Cc1ccc(S(=O)(=O)Nc2cc(C(=O)Nc3cc(C)cc(C)c3)ccc2Cl)cc1 | i | i | i | i | i | i | nt | nt | nt
Nc1ccccc1Sc1nc2ccccc2[nH]1 | 136 | i | i | i | i | i | 159 | i | i
COc1ccc(OC)c(-c2nnc(NC(=O)C(C)Sc3nncn3C)s2)c1 (stereo unspecified) | 140 | i | i | i | i | i | i | i | i
CCN(CC)C(=O)CSc1ncnc2sc(-c3ccccc3)cc12 | i | i | i | i | i | i | nt | nt | nt
Cc1ccc(C)n1NC(=O)c1ccccc1O | 153 | i | i | i | i | i | 151 | i | i
O=C(Nc1ccccn1)c1ccc2ccccc2n1 | 147 | 141 | i | i | 5.9 | i | 180 | 128 | 164
Cc1ccc(NC(=O)CC2Nc3ccccc3NC2=O)cc1Cl (stereo unspecified) | 138 | i | i | i | nt | i | i | i | i
C[n+]1c2n(c3ccccc31)N=C(c1ccccc1)CS2 | 140 | i | i | i | i | i | 149 | i | i
Cc1nc2c(oc3ccccc32)c(=O)o1 | 173.6 | i | i | i | i | i | 159.2 | i | i
Cc1nc(N=C(N)N)nc2ccccc12 | i | i | i | i | i | i | nt | nt | nt
C/C(O)=C(\N=Nc1cc(C)ccc1O)C(N)=O | 143 | i | i | i | i | i | 175 | 129 | 136
Cc1ccc(S(=O)(=O)N2CCCCC2)c(C)c1NS(C)(=O)=O | i | i | i | i | nt | i | nt | nt | nt
O=C(O)C(Cc1ccccc1)N1C(=O)c2cccc3cccc(c23)C1=O (stereo unspecified) | 144 | i | i | i | i | i | 143 | i | i
CCCCC1NC(=S)N(C2CCCCC2)C1=O (stereo unspecified) | i | i | i | i | i | i | nt | nt | nt
